Columns and labels:
[1] = Photobleaching of the compound irradiated with laser energy at 405 nm for 5 mins; format: physicochemical; design: dose or concentration left out as unconfirmed
Enterococcus faecalis [2] = assay: Photodynamic inactivation of Enterococcus faecalis ATCC 29212 assessed as reduction of log10 CFU at 5 uM incubated prior to irradiation with 25 j/cm'2 for 20 secs measured after 24 hrs by agar plating method (reference value: <1 no unit); format: functional
How it was run: (§1)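 E. faecalis ATCC 29212, aerobic overnight BHI culture at 37 °C, was harvested at stationary phase and suspended in PBS at 10^7–10^8 bacteria/mL. It was mixed 1:1 with PS to 0–250 µM final, held 10 s, then illuminated (1260 ± 50 mW/cm2) or kept dark. Dilutions were plated on Mueller-Hinton agar, aerobic 37 °C 24 h, CFU counted. Medians of three independent triplicate experiments, referred to untreated controls.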

Enterococcus faecalis [3] = assay: Photodynamic inactivation of Enterococcus faecalis ATCC 29212 assessed as reduction of log10 CFU at 5 uM incubated prior to irradiation with 150 j/cm'2 for 120 secs measured after 24 hrs by agar plating method (reference value: <1 no unit); format: functional; how it was run: as §1
Enterococcus faecalis [4] = assay: Photodynamic inactivation of Enterococcus faecalis ATCC 29212 assessed as reduction of log10 CFU at 100 uM incubated prior to irradiation with 25 j/cm'2 for 20 secs measured after 24 hrs by agar plating method (reference value: <1 no unit); format: functional; how it was run: as §1
Enterococcus faecalis [5] = assay: Photodynamic inactivation of Enterococcus faecalis ATCC 29212 assessed as reduction of log10 CFU at 1 uM incubated prior to irradiation with 50 j/cm'2 for 40 secs measured after 24 hrs by agar plating method (reference value: <1 no unit); format: functional; how it was run: as §1
Enterococcus faecalis [6] = assay: Photodynamic inactivation of Enterococcus faecalis ATCC 29212 assessed as reduction of log10 CFU at 10 uM incubated prior to irradiation with 150 j/cm'2 for 120 secs measured after 24 hrs by agar plating method (reference value: <1 no unit); format: functional; how it was run: as §1
Enterococcus faecalis [7] = assay: Photodynamic inactivation of Enterococcus faecalis ATCC 29212 assessed as reduction of log10 CFU at 10 uM incubated prior to irradiation with 25 j/cm'2 for 20 secs measured after 24 hrs by agar plating method (reference value: <1 no unit); format: functional; how it was run: as §1
Enterococcus faecalis [8] = assay: Photodynamic inactivation of Enterococcus faecalis ATCC 29212 assessed as reduction of log10 CFU at 100 uM incubated prior to irradiation with 150 j/cm'2 for 120 secs measured after 24 hrs by agar plating method (reference value: <1 no unit); format: functional; how it was run: as §1
Enterococcus faecalis [9] = assay: Photodynamic inactivation of Enterococcus faecalis ATCC 29212 assessed as reduction of log10 CFU at 100 uM incubated prior to irradiation with 50 j/cm'2 for 40 secs measured after 24 hrs by agar plating method (reference value: <1 no unit); format: functional; how it was run: as §1
[10] = Induction of singlet oxygen generation measured over 20 mins by luminescence assay; format: physicochemical
Enterococcus faecalis [11] = assay: Toxicity in Enterococcus faecalis ATCC 29212 assessed as reduction of log10 CFU at 1 to 250 uM incubated for 10 secs under dark condition measured after 24 hrs by agar plating method; format: organism-based; conditions: in vivo
How it was run: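 Dark controls. Overnight BHI cultures (EF, SM, AN aerobic; AA anaerobic; 37 °C) were washed into PBS at 10^7–10^8 cells/mL. They were mixed 1:1 with photosensitizer at final 0–250 µM and incubated 10 s, 7.5 min or 15 min, then kept in the dark for 20, 40 or 120 s. Tenfold dilutions were plated: EF on Mueller-Hinton agar, aerobic 24 h; SM on BHI agar, aerobic 48 h; AN on blood agar, aerobic 48 h; AA on BHI agar, anaerobic 48 h; all at 37 °C. CFU were compared with untreated controls; medians of three independent experiments in triplicate.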

[12] = Octanol-water partition coefficient, log P of the compound at 1 x 10^-4 mol at room temperature after 10 mins by UV/vis spectroscopic analysis; format: physicochemical
Enterococcus faecalis [13] = assay: Photodynamic inactivation of Enterococcus faecalis ATCC 29212 assessed as reduction of log10 CFU at 1 uM incubated prior to irradiation with 25 j/cm'2 for 20 secs measured after 24 hrs by agar plating method (reference value: <1 no unit); format: functional; how it was run: as §1
Enterococcus faecalis [14] = assay: Photodynamic inactivation of Enterococcus faecalis ATCC 29212 assessed as reduction of log10 CFU at 5 uM incubated prior to irradiation with 50 j/cm'2 for 40 secs measured after 24 hrs by agar plating method (reference value: <1 no unit); format: functional; how it was run: as §1
Enterococcus faecalis [15] = assay: Photodynamic inactivation of Enterococcus faecalis ATCC 29212 assessed as reduction of log10 CFU at 10 uM incubated prior to irradiation with 50 j/cm'2 for 40 secs measured after 24 hrs by agar plating method (reference value: <1 no unit); format: functional; how it was run: as §1
Enterococcus faecalis [16] = assay: Photodynamic inactivation of Enterococcus faecalis ATCC 29212 assessed as reduction of log10 CFU at 1 uM incubated prior to irradiation with 150 j/cm'2 for 120 secs measured after 24 hrs by agar plating method (reference value: <1 no unit); format: functional; how it was run: as §1
Leishmania infantum = assay: Leishmanicidal activity against amastigote stage of Leishmania infantum MCAN/ES/89/IPZ229/1/89 after 2 hrs by MTT assay; format: functional, organism-based; conditions: MCAN/ES/89/IPZ229/1/89, 2 h
Leishmania donovani = assay: Leishmanicidal activity against promastigote stage of Leishmania donovani MHOM/SD/00/1S-2D after 2 hrs by MTT assay; format: functional, organism-based

Structure (SMILES)	Stability [1]	log10cfu (Enterococcus faecalis [2])	log10cfu (Enterococcus faecalis [3])	log10cfu (Enterococcus faecalis [4])	log10cfu (Enterococcus faecalis [5])	log10cfu (Enterococcus faecalis [6])	log10cfu (Enterococcus faecalis [7])	log10cfu (Enterococcus faecalis [8])	log10cfu (Enterococcus faecalis [9])	Activity [10]	Activity (Enterococcus faecalis [11])	logP at 10 min [12]	log10cfu (Enterococcus faecalis [13])	log10cfu (Enterococcus faecalis [14])	log10cfu (Enterococcus faecalis [15])	log10cfu (Enterococcus faecalis [16])	EC50 (Leishmania infantum)	EC50 (Leishmania donovani)
CCCC[N+](C)(C)CC1=Cc2cccc3cccc(c23)C1=O.[Cl-]	Unstable	<1	3	>6	<1	>6	<3	>6	>6	Active	Non-toxic	-0.8	<1	<3	<3	<3		
O=C1C(CCl)=Cc2cccc3cccc1c23												1.3						
CC(c1ccccc1)[N+](C)(C)CC1=Cc2cccc3cccc(c23)C1=O.[Cl-] (stereo unspecified)	Unstable	<3	>6	>6	<1	>6	<3	>6	>6	Active	Non-toxic	-0.1	<1	<3	<3	<3		
COC1=Cc2cccc3ccc(-c4ccccc4)c(c23)C1=O	Unstable									Active							< 60 µg/mL	< 60 µg/mL
O=C1C(O)=Cc2cccc3ccc(-c4ccccc4)c1c23	Unstable									Active							< 60 µg/mL	< 60 µg/mL
